Reference: ChEMBL document CHEMBL4196114 (ACS Med Chem Lett, 2018)

Legend:
[1] = system: Leishmania infantum; test: Antileishmanial activity against Leishmania infantum MHOM/TN/80/IPT1 promastigotes after 72 hrs by MTT assay; type: functional, organism-based; details: MHOM/TN/80/IPT1, 72 h
Method in brief: (§1)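 Promastigotes grown in Schneider's medium with 10% FCS at 22 °C. Assay in RPMI with 10% FCS, 20 mM Hepes and 2 mM glutamine, 5×10⁶ parasites/mL, seven serial dilutions from DMSO stocks, 72 h at 22 °C. MTT added for 3 h, pellet lysed in SDS/DMF, A550 read against 650 nm reference. IC50 given as mean of separate duplicate experiments; amphotericin B as reference.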

[2] = system: Leishmania tropica; test: Antileishmanial activity against Leishmania tropica MHOM/IT/2012/ISS3130 promastigotes after 72 hrs by MTT assay; type: functional, organism-based; details: MHOM/IT/2012/ISS3130, 72 h; method in brief: as §1
[3] = system: THP-1; test: Cytotoxicity against PMA-differentiated human THP1 cells after 72 hrs by MTT assay; type: cell-based; details: THP-1, 72 h
Method in brief: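 THP-1 cells at 5×10⁵ cells/mL, differentiated with 0.1 μM PMA for 48 h, then exposed to serial dilutions for 72 h. Viability read by MTT; IC50 for growth inhibition. Duplicate experiments, mean reported.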

[4] = Selectivity index, ratio of IC50 for PMA-differentiated human THP1 cells to IC50 for Leishmania infantum MHOM/TN/80/IPT1 promastigotes; type: toxicity; details: read-out: Ratio IC50
[5] = Selectivity index, ratio of IC50 for PMA-differentiated human THP1 cells to IC50 for Leishmania tropica MHOM/IT/2012/ISS3130 promastigotes; type: toxicity; details: read-out: Ratio IC50

Compound | IC50 [1] [µM] | IC50 [2] [µM] | IC50 [3] [µM] | selectivity ratio [4] | selectivity ratio [5]
CCN(CC)CCCC(C)Nc1ccnc2c1CCCC2 (stereo not given) | > 69.1 | > 69.1 | > 69.1 | > 1 | > 1
CCN(CC)CCCNc1c(N)cnc2cc(Cl)ccc12 | 16.6 | 9.35 | > 65.2 | > 3.9 | > 7
Fc1ccc2scc(C#CCNCCCCNc3ccnc4ccccc34)c2c1 | 1.02 | 1.37 | 7.11 | 7 | 5.2
N#Cc1ccc(-c2ccc(-c3ccc(CNCCCCNc4ccnc5cc(Cl)ccc45)cc3)s2)cc1 | 2.3 | 1.94 | 5.01 | 2.2 | 2.6
Fc1ccc2scc(-c3ccc(CNCCCNc4ccnc5ccccc45)cc3)c2c1 | 1.03 | 0.81 | 2.31 | 2.2 | 2.8
CCN(CC)CCCNc1c([N+](=O)[O-])cnc2cc(Cl)ccc12 | 8.67 | 2.77 | 23.7 | 2.7 | 8.5
N#Cc1ccc(-c2ccc(-c3ccc(CNCCCCCCCCNc4ccnc5ccccc45)cc3)s2)cc1 | 0.35 | 0.3 | 1.38 | 4 | 4.6
O=[N+]([O-])c1cnc2cc(Cl)ccc2c1NCCCNCC12CC3CC(CC(C3)C1)C2 | 1.91 | 2.24 | 12.6 | 6.6 | 5.6
CCN(CC)CCCC(C)Nc1c(N)cnc2cc(Cl)ccc12 (stereo not given) | 16.6 | 6.63 | > 59.7 | > 3.6 | > 9
CC(CCNCCC12CC3CC(CC(C3)C1)C2)Nc1ccnc2ccccc12 (stereo not given) | 2.4 | 2.35 | 4.9 | 2 | 2.1
N#Cc1ccc(-c2ccc(-c3ccc(CNCCCCCNc4ccnc5cc(Cl)ccc45)cc3)s2)cc1 | 5.42 | 7.11 | 8.1 | 1.5 | 1.1
CCN(CC)CCCNc1ccnc2c1CCCC2 | > 76.5 | > 76.5 | > 76.5 | > 1 | > 1
CCN(CC)CCCC(C)Nc1c([N+](=O)[O-])cnc2cc(Cl)ccc12 (stereo not given) | 6.49 | 2.96 | > 110 | > 16.9 | > 37
Nc1cnc2cc(Cl)ccc2c1NCCCNCC12CC3CC(CC(C3)C1)C2 | 1.77 | 1.3 | 6.39 | 3.6 | 4.9
c1ccc2c(NCCCCNCc3csc4ccccc34)ccnc2c1 | 0.64 | 0.68 | 3.76 | 5.8 | 5.5
Fc1ccc2scc(-c3ccc(CNCCCCNc4ccnc5cc(Cl)ccc45)cc3)c2c1 | 1.02 | 0.85 | 4.28 | 4.2 | 5
CN(CCCCCCCCNc1ccnc2ccccc12)Cc1ccc(-c2ccc(-c3ccc(C#N)cc3)s2)cc1 | 0.8 | 1.06 | 3.85 | 4.8 | 3.6
Clc1ccc2c(NCCCCCNCCC34CC5CC(CC(C5)C3)C4)ccnc2c1 | 0.73 | 0.66 | 1.81 | 2.5 | 2.7
N#Cc1ccc(-c2ccc(-c3ccc(CNCCCCNc4ccnc5ccccc45)cc3)s2)cc1 | 1.22 | 1.54 | 2.8 | 2.3 | 1.8
CN(CCCCCCCCNc1ccnc2c1CCCC2)Cc1ccc(-c2ccc(-c3ccc(C#N)cc3)s2)cc1 | 0.83 | 0.8 | 3.68 | 4.4 | 4.6
